Source: PubChem
Yeast lifespan up: yeast lifespan extension | S. cerevisiae growth with nicotinamide, OD615; deaD strain in restrictive glucose medium | inhibition of the nicotinamide effect, % at 10 µM | 0.68% of 130,000 active | AID 775;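 active = inhibition above a set limit, placed 3 SD over the median of all compounds, cut at about 26% in these data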;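 note: 0% = nicotinamide-treated wells and 100% = cells grown without nicotinamide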
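Measured by: optical density (absorbance) at 615 nm; System: modified budding yeast, DeaD strain; Medium: restrictive CSMM-D dextrose medium; Timing: 4 h preincubation then 48 h treatment at 30 °C.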
PostGolgi ctrl: inhibits growth of the yeast control strain; efflux-deficient yeast background strain, growth absorbance A615, 16 h; inhibition, % at 10 µM; 5% of 98,000 active; AID 738
PostGolgi yeast: growth inhibition of a yeast mutant, post-Golgi transport screen | AID 739 | 0.9% of 98,000 active | post-Golgi transport phenotypic cell assay | inhibition, % at 10 µM;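 note: yeast cells grown in 1536-well plates; yeast grown about 18 h at 30C before absorbance read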
Yeast growth inh: chemicals that inhibit yeast BB579 growth in restrictive medium (lifespan-shortening candidates). S. cerevisiae BB579 growth, OD615, 48 h. inhibition, % at 10 µM. 0.51% of 140,000 active;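 active = inhibition above a set limit, 3 SD over the mean compound inhibition, cut at about 44% in these data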
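System: Saccharomyces cerevisiae DeaD strain BB579, replicative lifespan model yeast | Buffer or medium: Restrictive glucose-based CSMM-D medium | Times: 4 h preincubation and 48 h exposure at 30 °C | Detection: OD615 turbidity measurement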
Active calls of the source: *; x = not tested or not shown. This excerpt belongs to a sample that is enriched for hits. Cut-off read from the data, not from the text of the source, unless noted: active = inhibition above about 30%; inactive = the rest.

SMILES	Yeast lifespan up	PostGolgi ctrl	PostGolgi yeast	Yeast growth inh
O=c1c2[nH]c3ccccc3c2ncn1Cc1ccco1	71.9*	24.9	-23.7	-17.0
Cc1ccc(C2(C)NC(=O)N(CC(=O)Nc3cc(C)on3)C2=O)cc1 (configuration not stated)	1.7	30.8*	-1.4	-40.0
CCCN1CCC2(CC1)C(C#N)=C(N)Oc1c2sc2nc(C)cc(C)c12	-6.8	-5.8	-2.9	-26.8
COc1ccc(CCNC(=O)CSc2nc3ccccc3o2)cc1	-4.0	1.8	4.6	-14.4
COc1ccc(C(=O)C/C(=C\C(=O)c2ccc(C)cc2)c2ccccc2)cc1	33.2*	4.4	-4.5	-23.0
O=C(O)C1CC(=O)N(c2ccc(Br)cc2)C1 (configuration not stated)	-5.5	42.5*	-7.3	-43.2
C=C(C(=O)c1ccccc1)C(c1ccccc1)C(C)C(=O)c1ccccc1 (configuration not stated)	10.7	x	x	-7.5
OC1CCN(c2c3c(nc4cc(-c5ccc(Cl)cc5)nn24)CCC3)CC1	x	x	x	-23.8
COC(=O)c1ccc(N2CCC(c3cc(-c4ccc(OC)cc4)n[nH]3)CC2)c([N+](=O)[O-])c1	-4.6	27.1	7.7	-73.5
Cc1ccccc1Cn1c(Cc2ccccc2)nc2ccccc21	-10.3	34.4*	-12.3	-23.7
O=C(Oc1ccc(Cl)c2cccnc12)c1cccc([N+](=O)[O-])c1	-0.8	x	x	-2.1
CN(c1cccc(NC(=O)CN2C(=O)c3ccccc3S2(=O)=O)c1)S(C)(=O)=O	-1.9	32.7*	6.0	-14.0
Cc1ccccc1N(CC(=O)NCCSC1CCCCC1)S(=O)(=O)c1ccccc1	2.0	49.4*	1.0	-50.5
COc1ccc(NC(=S)NC(NC(=O)c2ccc(Cl)cc2Cl)C(Cl)(Cl)Cl)c([N+](=O)[O-])c1 (configuration not stated)	5.6	22.4	68.9*	-80.1
CCOC(=O)c1[nH]c2ccc(F)cc2c1NC(=O)c1cc(OC)c(OC)c(OC)c1	-15.0	30.0*	-10.4	-35.8
CCOc1ccc(S(=O)(=O)Nc2ccccc2C(=O)Nc2ccccc2N2CCOCC2)cc1	18.3	34.2*	3.1	-66.5
CC1(C)CC2(CC(C)(C)NC(=O)N2)NC(=O)N1	-5.3	8.8	8.8	-28.0
Cc1ccc(CNC(=O)CSc2nc(N3CCCCC3)nc(N3CCCCC3)n2)cc1	-4.1	45.6*	-6.4	-29.6
COC(=O)c1cc2cc(NS(=O)(=O)c3ccc(C)cc3)ccc2s1	3.8	51.9*	-10.7	-48.0
CC(C)c1nnc(NC(=O)CCC(=O)N2CCN(C3c4ccccc4-c4ccccc43)CC2)s1	-3.0	x	x	-6.3
Cc1cc(O)c(/C=N/Nc2ccccc2Cl)c(=O)o1	-31.9	0.0	-1.1	97.9*
CCN(CC)S(=O)(=O)c1ccc(N(C)Cc2cccnc2)nc1	-4.6	-3.0	-13.1	5.9
N#Cc1c(-c2ccc(Cl)cc2)ccn2nc(CCC(=O)O)nc12	-15.5	1.9	1.9	-15.3
COC(=O)C1=C(CN2CCc3ccccc32)NC(=O)NC1c1cc(C)ccc1C (configuration not stated)	-21.6	31.9*	-9.8	-28.3
O=C(O)CCC1COc2ccccc2O1 (configuration not stated)	-3.0	-4.2	2.5	-11.7
SMILES	Yeast lifespan up	PostGolgi ctrl	PostGolgi yeast	Yeast growth inh
Cc1cc(C)c2nc(Cl)c(CN(Cc3ccco3)C(=O)Nc3ccccc3C)cc2c1	3.4	34.5*	7.0	-51.4
Cc1cc(O)c(/C=N/Nc2cccc(Cl)c2)c(=O)o1	-25.6	7.4	14.7	97.6*
c1ccc2c(c1)C(=Nn1cnnc1)c1ccccc1-2	-19.1	-10.8	x	54.2*
Cc1ccc(/C=C/c2ccc(=O)n(Cc3ccccc3Cl)n2)cc1	-8.0	42.2*	-5.0	-29.1
Oc1ccccc1/C=N/n1cnnc1	-12.8	1.8	1.9	7.1
Cc1cccc(Oc2ncc(-c3ccc(Cl)cc3)cn2)c1C	-19.0	35.9*	-5.2	-73.1
Cc1ccc(C(C[N+](=O)[O-])n2nc(C)cc2C)cc1 (configuration not stated)	18.7	-5.4	-1.1	47.4*
Cc1ccc2cc(CCNC(=O)CC(C)C)c(=O)[nH]c2c1	-2.9	-2.9	2.7	-10.3
CCN(CCCNC(=O)COc1cc(=O)n(CC)c2ccccc12)Cc1ccccc1	-3.6	38.0*	-8.2	-10.3
Cc1ccc(-c2nnn(CC(=O)N(c3ccccc3F)C(C(=O)NCC3CCCO3)c3c[nH]c4ccccc34)n2)cc1 (configuration not stated)	-10.9	10.5	-1.6	-33.7
COC(=O)Nc1ccc(S(=O)(=O)Nc2ccc(O)cc2)cc1	-3.4	5.5	0.8	-29.2
O=C1c2cccnc2C(=O)N1Cc1ccccc1	0.8	3.7	7.2	4.4
COc1nc(N2CCCCCC2)nc(N2CCCCCC2)n1	4.6	32.3*	22.7	-42.6
CN(C)S(=O)(=O)c1cccc(CSc2cccc[n+]2[O-])c1	-10.7	0.8	-11.5	-6.3
O=c1c(Sc2ccccc2)c(C(F)(F)F)[nH]n1-c1ccccc1	-2.4	4.0	-6.1	-63.8
CC(=O)c1ccc(N2CCC(c3cc(-c4ccc(Cl)cc4)n[nH]3)CC2)c([N+](=O)[O-])c1	2.4	43.1*	40.8*	-62.6
Cc1ccc(C2/C(=C(/O)c3ccc(Br)cc3)C(=O)C(=O)N2Cc2ccco2)o1 (configuration not stated)	-5.5	4.6	-1.2	5.2
CN(C)Cc1nc2c(c(=O)[nH]1)C1(CCCCC1)Cc1ccccc1-2	-22.5	-1.0	6.8	-11.0
Cc1ccc(C)c(N2CCN(C(=O)COc3cc(=O)n(C)c4ccccc34)CC2)c1	-20.9	38.3*	1.9	-28.6
CC(OC(=O)CCCN1C(=O)c2ccccc2C1=O)C(=O)Nc1ncc(Cl)cc1Cl (configuration not stated)	30.1*	3.3	-1.4	-13.2
COc1ccccc1-c1c(C)nn2c(N3CCCCCC3)cc(C)nc12	-6.7	31.1*	-6.9	6.2
CCCOC(=O)c1ccc(Oc2c(-c3ccc(OCC)cc3O)n[nH]c2C)cc1	-11.5	11.5	-6.3	-67.9
CCOC(=O)C1=NN(c2ccccc2)C2=NC(C)=C(C(=O)OC)C(c3ccc(C)cc3)N12 (configuration not stated)	9.8	x	x	-28.4
O=C(Nc1ccccc1F)c1ccc(CSc2ccccc2)o1	-7.7	x	x	-45.5
COc1ccccc1C(C)NCC(=O)Nc1ccccc1C(F)(F)F (configuration not stated)	-0.1	x	x	-19.1
SMILES	Yeast lifespan up	PostGolgi ctrl	PostGolgi yeast	Yeast growth inh
CCCCNC(=O)CSc1nc2ccccc2c(=O)n1CC1COc2ccccc2O1 (configuration not stated)	-10.0	11.4	7.4	-34.6
Cc1nc(NS(=O)(=O)c2ccc(Br)cc2)c2c3c(sc2n1)CCC3	0.8	33.1*	-4.5	-42.1
COc1ccccc1-c1c(C(F)(F)F)oc2cc(OC(=O)c3ccccc3[N+](=O)[O-])ccc2c1=O	5.9	31.0*	4.0	-29.9
CC(NC(=O)C(Cc1ccccc1)N1C(=O)C2C3CCC(C3)C2C1=O)c1ccccc1 (configuration not stated)	29.7	31.7*	-1.3	-34.6
Cc1ccc(Cn2ccc(NC(=O)c3c(-c4ccccc4Cl)noc3C)n2)cc1	-4.6	10.3	0.0	-47.0
CCOc1ccc(Nc2nc(Cc3nnc(SCC(=O)c4ccc(C)c(C)c4)o3)cs2)cc1	3.3	7.4	-5.7	-86.1
CCc1nc(SCC(=O)N2CCC(C)CC2)c2c(=O)n(C)c(=O)n(C)c2n1	-7.8	2.6	-3.6	-22.3
N#CC1=C(N)Oc2n[nH]c(-c3ccc(F)cc3)c2C1c1ccncc1 (configuration not stated)	-20.2	-1.1	0.8	-5.2
